# From ChEMBL document CHEMBL4304827, “Design, synthesis and evaluation of structurally diverse chrysin-chromene-spirooxindole hybrids as anticancer agents” (Bioorg Med Chem, 2019)
# Tested on: A549
# Assay: Induction of ROS production in human A549 cells incubated for 24 hrs by DCFH-DA staining based fluorescence microscopy
# Type: functional, cell-based
# How it was run: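 A549 cells were plated at 3 × 10^5/well and cultured 12 h, then treated with various concentrations for 24 h. They were washed in serum-free medium and loaded with DCFH-DA (10 μM) for 20 min at 37 °C in the dark. DCF fluorescence was imaged by fluorescence microscopy.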
smiles,measurement,value
CN1C(=O)C2(C(C#N)=C(N)Oc3cc4oc(-c5ccccc5)cc(=O)c4c(O)c32)c2cc(Br)ccc21 (stereo unspecified),Activity,Dose-dependent effect
